Source: ChEMBL document CHEMBL1134548, “Disabling erbB receptors with rationally designed exocyclic mimetics of antibodies: structure-function analysis” (J Med Chem, 2001)
Positions of bridges follow the written chain, without caps; N, C: chain ends. Residues, ends and D or L forms follow the SMILES beside them.

Columns and labels:
[1] = Solubility in the PBS buffer at 1 mg/mL; Limited solubility; assay type: physicochemical
[2] = target: T1, Receptor tyrosine-protein kinase erbB-2 (Homo sapiens, UniProt P04626); assay: Kinetic constant for peptide inhibitor binding to HER2 receptor
T1 sequence (P04626 whole entry, the tested form may be a part): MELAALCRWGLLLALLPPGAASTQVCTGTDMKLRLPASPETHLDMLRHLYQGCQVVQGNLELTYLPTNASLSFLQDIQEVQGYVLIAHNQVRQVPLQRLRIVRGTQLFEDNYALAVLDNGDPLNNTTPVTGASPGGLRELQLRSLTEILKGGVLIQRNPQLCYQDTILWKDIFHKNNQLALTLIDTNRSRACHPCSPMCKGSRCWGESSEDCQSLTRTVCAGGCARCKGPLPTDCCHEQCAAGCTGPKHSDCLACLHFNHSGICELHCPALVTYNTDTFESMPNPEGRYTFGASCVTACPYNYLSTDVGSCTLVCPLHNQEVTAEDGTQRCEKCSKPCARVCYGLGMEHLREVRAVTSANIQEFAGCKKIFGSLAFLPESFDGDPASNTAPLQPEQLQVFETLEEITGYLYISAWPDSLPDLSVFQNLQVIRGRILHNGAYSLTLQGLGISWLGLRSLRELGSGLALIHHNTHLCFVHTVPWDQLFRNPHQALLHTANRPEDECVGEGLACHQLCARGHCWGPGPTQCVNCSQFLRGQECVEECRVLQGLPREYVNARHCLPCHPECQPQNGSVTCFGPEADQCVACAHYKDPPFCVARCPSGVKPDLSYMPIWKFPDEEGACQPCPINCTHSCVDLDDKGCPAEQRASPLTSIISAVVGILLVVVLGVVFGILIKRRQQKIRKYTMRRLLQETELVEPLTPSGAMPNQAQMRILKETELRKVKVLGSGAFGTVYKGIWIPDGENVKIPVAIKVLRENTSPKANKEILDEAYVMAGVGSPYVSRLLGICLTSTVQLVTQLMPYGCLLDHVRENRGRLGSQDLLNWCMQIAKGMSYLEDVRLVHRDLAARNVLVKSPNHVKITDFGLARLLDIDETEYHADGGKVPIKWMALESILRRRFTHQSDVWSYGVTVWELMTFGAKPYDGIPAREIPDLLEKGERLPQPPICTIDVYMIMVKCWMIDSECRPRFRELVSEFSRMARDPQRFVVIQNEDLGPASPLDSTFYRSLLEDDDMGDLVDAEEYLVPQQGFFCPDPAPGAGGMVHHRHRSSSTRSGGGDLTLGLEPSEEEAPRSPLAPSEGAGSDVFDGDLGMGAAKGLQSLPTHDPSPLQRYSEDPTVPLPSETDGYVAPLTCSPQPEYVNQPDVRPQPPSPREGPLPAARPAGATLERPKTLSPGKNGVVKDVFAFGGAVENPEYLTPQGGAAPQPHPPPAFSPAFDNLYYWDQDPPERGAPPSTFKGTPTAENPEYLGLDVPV
Outline: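 Surface plasmon resonance at 25 °C. HER2 ectodomain–human IgG Fc fusion was amine-coupled (EDC/NHS, 40 ng/mL in 10 mM NaOAc pH 5.0) to 3500 RU, with a blank reference surface. Peptides were flowed at variable concentrations at 20 µL/min, with 240 s association and 300 s dissociation. Signals were reference- and buffer-subtracted, and kon, koff and KD (koff/kon) were fitted to a pseudo-first-order model.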

[3] = Inhibition of T6-17 cell proliferation; assay type: functional, Mus musculus; design: concentration or dose not given beside the values
Outline: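 T6-17 cells (NIH3T3 engineered to overexpress human HER2) seeded overnight at 1000/well in DMEM with 10% FBS, then cultured 48 h in fresh medium with peptide at 1 µg/mL. MTT (5 mg/mL in PBS) added, 2 h at 37 °C. SDS/DMF extraction buffer (pH 4.7) added, overnight at 37 °C, then OD 600 nm read. Each value is the mean of at least four samples.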

[4] = Solubility in the PBS buffer at 1 mg/mL; Good solubility; assay type: physicochemical
[5] = target: T1, Receptor tyrosine-protein kinase erbB-2; assay: Dissociation constant for peptide inhibitor binding to HER2 receptor
Outline: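 Surface plasmon resonance at 25 °C. Recombinant HER2 ectodomain–human IgG Fc fusion was amine-coupled to the sensor chip to 3500 RU. A blank reference surface was subtracted. Peptides were injected at variable concentrations at 20 µL/min, with 240 s association and 300 s dissociation. Signals were buffer-subtracted and fitted to a pseudo-first-order model, and KD was taken as koff/kon.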

Structure (SMILES) | S [1] | k off [2] [s⁻¹] | k on [2] [M⁻¹ s⁻¹] | S [4] | Inhibition [3] [%] | Kd [5] [µM]
CSCC[C@H](NC(=O)[C@H](Cc1ccc(O)cc1)NC(=O)[C@@H]1CSSC[C@H](NC(=O)[C@@H](N)Cc2ccccc2)C(=O)N[C@@H](CC(=O)O)C(=O)NCC(=O)N[C@@H](Cc2ccccc2)C(=O)N[C@@H](Cc2ccc(O)cc2)C(=O)N[C@@H](C)C(=O)N1)C(=O)N[C@@H](CC(=O)O)C(=O)N[C@H](C(N)=O)C(C)C | Insoluble | 0.000453 | 1410 |  | 35.5 | 
CC(C)[C@H](NC(=O)[C@H](CC(=O)O)NC(=O)[C@H](CCCCN)NC(=O)[C@H](Cc1ccc(O)cc1)NC(=O)[C@@H]1CSSC[C@H](NC(=O)[C@@H](N)Cc2ccccc2)C(=O)N[C@@H](CC(=O)O)C(=O)NCC(=O)N[C@@H](Cc2ccccc2)C(=O)N[C@@H](Cc2ccc(O)cc2)C(=O)N[C@@H](C)C(=O)N1)C(=O)O (H-FCDGFYACYKDV-OH; disulfide 2-8) |  | 0.00125 | 219 | Soluble | 8.4 | 
CSCC[C@H](NC(=O)[C@H](Cc1ccc(O)cc1)NC(=O)[C@@H]1CSSC[C@H](NC(=O)[C@@H](N)Cc2ccccc2)C(=O)NCC(=O)N[C@@H](CC(=O)O)C(=O)NCC(=O)N[C@@H](Cc2ccccc2)C(=O)N[C@@H](Cc2ccc(O)cc2)C(=O)N[C@@H](C)C(=O)N1)C(=O)N[C@@H](CC(=O)O)C(=O)N[C@H](C(=O)O)C(C)C (H-FCGDGFYACYMDV-OH; disulfide 2-9) |  | 0.000701 | 922 | Soluble | 18.4 | 
CSCC[C@H](NC(=O)[C@H](Cc1ccc(O)cc1)NC(=O)[C@@H]1CSSC[C@H](NC(=O)[C@@H](N)Cc2ccccc2)C(=O)N[C@@H](CC(=O)O)C(=O)NCC(=O)N[C@@H](Cc2ccccc2)C(=O)N[C@@H](Cc2ccc(O)cc2)C(=O)N[C@@H](C)C(=O)N1)C(=O)N[C@@H](CC(=O)O)C(=O)N[C@H](C(=O)O)C(C)C (stereo in doubt; 2) [listing 1 of 2 here] | Insoluble |  |  |  | 22.3 | 
CSCC[C@H](NC(=O)[C@H](Cc1ccc(O)cc1)NC(=O)[C@@H]1CSSC[C@H](NC(=O)[C@@H](N)Cc2ccccc2)C(=O)N[C@@H](CC(=O)O)C(=O)NCC(=O)N[C@@H](Cc2ccccc2)C(=O)N[C@@H](Cc2ccc(O)cc2)C(=O)N[C@@H](C)C(=O)N1)C(=O)N[C@@H](CC(=O)O)C(=O)N[C@H](C(=O)O)C(C)C (stereo in doubt; 2) [listing 2 of 2 here] |  | 0.000643 | 990 |  |  | 
CSCC[C@H](NC(=O)[C@H](Cc1ccc(O)cc1)NC(=O)[C@@H]1CSSC[C@H](NC(=O)[C@@H](N)Cc2ccccc2)C(=O)N[C@@H](CC(=O)O)C(=O)NCC(=O)N[C@@H](Cc2ccccc2)C(=O)N[C@@H](Cc2ccc(O)cc2)C(=O)N[C@@H](C)C(=O)N1)C(=O)N[C@@H](CC(=O)O)C(=O)N[C@H](C(=O)O)C(C)C (stereo in doubt; 9) [listing 1 of 2 here] |  |  |  |  |  | 3.56
CSCC[C@H](NC(=O)[C@H](Cc1ccc(O)cc1)NC(=O)[C@@H]1CSSC[C@H](NC(=O)[C@@H](N)Cc2ccccc2)C(=O)N[C@@H](CC(=O)O)C(=O)NCC(=O)N[C@@H](Cc2ccccc2)C(=O)N[C@@H](Cc2ccc(O)cc2)C(=O)N[C@@H](C)C(=O)N1)C(=O)N[C@@H](CC(=O)O)C(=O)N[C@H](C(=O)O)C(C)C (stereo in doubt; 9) [listing 2 of 2 here] |  | 0.00106 | 298 |  |  | 

Second part, led by results:

S [1] | k off [2] [s⁻¹] | k on [2] [M⁻¹ s⁻¹] | S [4] | Structure (SMILES) | Inhibition [3] [%] | Kd [5] [µM]
Insoluble | 0.000294 | 1960 |  | CSCC[C@H](NC(=O)[C@H](Cc1ccc(O)cc1)NC(=O)[C@@H]1CSSC[C@H](NC(=O)[C@@H](N)Cc2ccc(O)cc2)C(=O)N[C@@H](CC(=O)O)C(=O)NCC(=O)N[C@@H](Cc2ccccc2)C(=O)N[C@@H](Cc2ccc(O)cc2)C(=O)N[C@@H](C)C(=O)N1)C(=O)N[C@@H](CC(=O)O)C(=O)N[C@H](C(N)=O)C(C)C | 59.6 | 
 | 0.000603 | 1720 | Soluble | CSCC[C@H](NC(=O)[C@@H](Cc1ccc(O)cc1)NC(=O)[C@@H]1CSSC[C@H](NC(=O)[C@H](N)Cc2ccccc2)C(=O)N[C@@H](CC(=O)O)C(=O)NCC(=O)N[C@@H](Cc2ccccc2)C(=O)N[C@@H](Cc2ccc(O)cc2)C(=O)N[C@@H](C)C(=O)N1)C(=O)N[C@@H](CC(=O)O)C(=O)N[C@H](C(N)=O)C(C)C |  | 
Insoluble | 0.000512 | 617 |  | CSCC[C@H](NC(=O)[C@H](Cc1ccc(O)cc1)NC(=O)[C@@H]1CSSC[C@H](NC(=O)[C@@H](N)Cc2ccccc2)C(=O)N[C@@H](CC(=O)O)C(=O)NCC(=O)N[C@@H](Cc2ccccc2)C(=O)N[C@@H](Cc2ccc(O)cc2)C(=O)N[C@@H](C)C(=O)N1)C(=O)N[C@@H](CC(=O)O)C(=O)N[C@H](C(=O)N[C@@H](CCCCN)C(N)=O)C(C)C (H-FCDGFYACYMDVK-NH2; disulfide 2-8) |  | 
 | 0.000808 | 1110 | Soluble | CSCC[C@H](NC(=O)[C@H](Cc1ccc(O)cc1)NC(=O)[C@@H]1CSSC[C@H](NC(=O)[C@H](Cc2ccccc2)NC(=O)CN)C(=O)N[C@@H](CC(=O)O)C(=O)NCC(=O)N[C@@H](Cc2ccccc2)C(=O)N[C@@H](Cc2ccc(O)cc2)C(=O)N[C@@H](C)C(=O)N1)C(=O)N[C@@H](CC(=O)O)C(=O)N[C@H](C(=O)O)C(C)C (H-GFCDGFYACYMDV-OH; disulfide 3-9) |  | 
